Calls of active or inactive are those of the source. The rule behind the calls is not given here.
Key:
[1] = system: HL-60; test: Induction of apoptosis in human HL60 cells after 48 hrs using annexin V-propidium iodide staining by FACS analysis; format: functional, cell-based
In short: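 HL60 cells incubated with test compound at a concentration set from its CC50. Stained with FITC-Annexin V and analysed by flow cytometry, with treated-cell fluorescence compared against control cells.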

[2] = Antioxidant activity assessed as free radical scavenging activity by lipid peroxidation assay; format: functional
In short: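 Lipid peroxidation system initiated with 400 mM FeCl3 and 200 mM L-ascorbic acid (stock levels as printed). Test compound added at several concentrations; control without compound. Incubated 37 °C, 60 min. Stopped with 0.25 N HCl / 1.5% TCA / 0.375% thiobarbituric acid, boiled 15 min, cooled, centrifuged. Absorbance read at 532 nm; percent inhibition versus control used to derive EC50.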

[3] = system: HL-60; test: Cytotoxicity against human HL60 cells after 5 days by MTT assay; format: functional; conditions: HL-60, 120 h
[4] = Cytotoxicity against human PBMC cells after 5 days by MTT assay; format: cell-based
In short: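 Cells seeded at 3 × 10^5 cells/mL in 96-well plates and kept at 37 °C in humidified 5% CO2 with test compound for 5 days. PBMC came from healthy donors. Viability read by MTT; CC50 calculated. Mean ± SD of three independent experiments, Student t-test.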

[5] = system: HL-60; test: Induction of apoptosis in human HL60 cells assessed as fragmentation of DNA after 48 hrs by electrophoresis; format: functional, cell-based
In short: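 HL60 cells exposed to test compound alongside untreated control. After 48 h, DNA extracted, run on 0.8% agarose gel with ethidium bromide, and fragmentation pattern imaged.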

Row | Compound | Activity [1] | EC50 [2] [µM] | CC50 [3] [µM] | CC50 at 120 h [4] [µM] | Activity [5]
1 | COc1ccc2cc3[n+](cc2c1OC)CCc1cc2c(cc1-3)OCO2 | Active | – | – | – | –
2 | CCOc1ccc2c(c1)OC(c1ccc([N+](=O)[O-])cc1)C(c1ccccc1)C2=O (centres undefined) | – | > 2500 | 203 | 1360 | Active
3 | COc1ccc2c(c1)OC(c1ccc(Cl)cc1)C(c1ccccc1)C2=O (centres undefined) | – | 165 | 2410 | > 2500 | Active
4 | COc1ccc2c(c1)OC(c1ccc([N+](=O)[O-])cc1)C(c1ccccc1)C2=O (centres undefined) | – | > 2500 | 73.2 | 595 | Active
5 | COc1ccc2c(c1)OC(c1cccc([N+](=O)[O-])c1)C(c1ccccc1)C2=O (centres undefined) | – | 130 | > 2500 | > 2500 | Active
6 | CCOc1ccc2c(c1)OC(c1cccc([N+](=O)[O-])c1)C(c1ccccc1)C2=O (centres undefined) | – | 193 | > 2500 | > 2500 | Active
7 | COc1ccc2c(c1)OCC(c1ccccc1)C2=O (centres undefined) | – | 965 | 82.6 | 521 | Active
8 | CCOc1ccc2c(c1)OC(c1ccc(Cl)cc1)C(c1ccccc1)C2=O (centres undefined) | – | 578 | 514 | > 2500 | Active
9 | COc1ccc2c(c1)OC(c1ccccc1)C(c1ccccc1)C2=O (centres undefined) | – | 500 | 2330 | > 2500 | Active
10 | O=c1[nH]cc(F)c(=O)[nH]1 [FLUOROURACIL] | – | – | 0.07 | – | –
11 | O=C1O[C@H]([C@@H](O)CO)C(O)=C1O [ASCORBIC ACID] | – | 754 | – | – | –
12 | CCOc1ccc2c(c1)OC(c1ccccc1)C(c1ccccc1)C2=O (centres undefined) | – | 877 | > 2500 | > 2500 | Active

Reference: ChEMBL document CHEMBL1165893, “Synthesis, anticancer and antioxidant activities of 7-methoxyisoflavanone and 2,3-diarylchromanones” (Eur J Med Chem, 2010)
